For experiment [1], the target named is Glutamate NMDA receptor; GRIN1/GRIN2B (Homo sapiens, UniProt Q05586+Q13224). Briefly: Inhibition of NMDA-evoked increased intracellular [Ca2+] in cells expressing NR1/NR2B receptor. It is filed as cell-based.
Experiment [2] concerns Mus musculus. Briefly: In vivo analgesic activity was tested using formalin test in mouse upon p.o. administration. It is filed as functional. To be noted: po. The gist of the method:
(§1)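 Mice were pretreated orally with the compound suspended in 5% Tween-80, then given formalin into the hindpaw. Licking was counted 20–25 min after the formalin injection. Percentage inhibition was calculated for each dose, and the dose giving a half-maximal effect (ED50) was determined.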

For experiment [3], the target named is Glutamate [NMDA] receptor. As to the kind of experiment: Inhibition of [3H]-Ro-25-6981 binding to NMDA receptor. It is filed as protein-complex assay.
Experiment [4] concerns Mus musculus. As to the kind of experiment: In vivo analgesic activity was tested using formalin test in mouse upon i.p. administration. It is filed as functional. To be noted: ip. A digest of the protocol:
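Mice were pretreated intraperitoneally before formalin injection into the hindpaw. Licking behaviour was counted 20–25 min after the formalin injection. Percentage inhibition was calculated per dose, and the ED50 (the dose producing a half-maximal effect) was derived.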

The test system of experiment [5] is Mus musculus. Briefly: In vivo analgesic activity was tested using formalin test in mouse upon p.o. administration; IA is inactive. It is filed as functional, organism-based. A digest of the protocol:
as §1

Experiment [6] deals with Mus musculus. As to the kind of experiment: In vivo analgesic activity was tested using formalin test in mouse upon s.c. administration. The following applies: sc. It is filed as functional.

SMILES strings stand for the structures. Calls of active or inactive are those of the source. The rule behind the calls is not given here.

As usually defined, the IC50 is the concentration that inhibits the measured activity by half. Higher therefore signals a need for much substance. What is called ED50 is the dose that gives a 50% effect, or the effect in half of the subjects.

Sequence of Glutamate NMDA receptor; GRIN1/GRIN2B (Q13224 whole entry, other chains not shown): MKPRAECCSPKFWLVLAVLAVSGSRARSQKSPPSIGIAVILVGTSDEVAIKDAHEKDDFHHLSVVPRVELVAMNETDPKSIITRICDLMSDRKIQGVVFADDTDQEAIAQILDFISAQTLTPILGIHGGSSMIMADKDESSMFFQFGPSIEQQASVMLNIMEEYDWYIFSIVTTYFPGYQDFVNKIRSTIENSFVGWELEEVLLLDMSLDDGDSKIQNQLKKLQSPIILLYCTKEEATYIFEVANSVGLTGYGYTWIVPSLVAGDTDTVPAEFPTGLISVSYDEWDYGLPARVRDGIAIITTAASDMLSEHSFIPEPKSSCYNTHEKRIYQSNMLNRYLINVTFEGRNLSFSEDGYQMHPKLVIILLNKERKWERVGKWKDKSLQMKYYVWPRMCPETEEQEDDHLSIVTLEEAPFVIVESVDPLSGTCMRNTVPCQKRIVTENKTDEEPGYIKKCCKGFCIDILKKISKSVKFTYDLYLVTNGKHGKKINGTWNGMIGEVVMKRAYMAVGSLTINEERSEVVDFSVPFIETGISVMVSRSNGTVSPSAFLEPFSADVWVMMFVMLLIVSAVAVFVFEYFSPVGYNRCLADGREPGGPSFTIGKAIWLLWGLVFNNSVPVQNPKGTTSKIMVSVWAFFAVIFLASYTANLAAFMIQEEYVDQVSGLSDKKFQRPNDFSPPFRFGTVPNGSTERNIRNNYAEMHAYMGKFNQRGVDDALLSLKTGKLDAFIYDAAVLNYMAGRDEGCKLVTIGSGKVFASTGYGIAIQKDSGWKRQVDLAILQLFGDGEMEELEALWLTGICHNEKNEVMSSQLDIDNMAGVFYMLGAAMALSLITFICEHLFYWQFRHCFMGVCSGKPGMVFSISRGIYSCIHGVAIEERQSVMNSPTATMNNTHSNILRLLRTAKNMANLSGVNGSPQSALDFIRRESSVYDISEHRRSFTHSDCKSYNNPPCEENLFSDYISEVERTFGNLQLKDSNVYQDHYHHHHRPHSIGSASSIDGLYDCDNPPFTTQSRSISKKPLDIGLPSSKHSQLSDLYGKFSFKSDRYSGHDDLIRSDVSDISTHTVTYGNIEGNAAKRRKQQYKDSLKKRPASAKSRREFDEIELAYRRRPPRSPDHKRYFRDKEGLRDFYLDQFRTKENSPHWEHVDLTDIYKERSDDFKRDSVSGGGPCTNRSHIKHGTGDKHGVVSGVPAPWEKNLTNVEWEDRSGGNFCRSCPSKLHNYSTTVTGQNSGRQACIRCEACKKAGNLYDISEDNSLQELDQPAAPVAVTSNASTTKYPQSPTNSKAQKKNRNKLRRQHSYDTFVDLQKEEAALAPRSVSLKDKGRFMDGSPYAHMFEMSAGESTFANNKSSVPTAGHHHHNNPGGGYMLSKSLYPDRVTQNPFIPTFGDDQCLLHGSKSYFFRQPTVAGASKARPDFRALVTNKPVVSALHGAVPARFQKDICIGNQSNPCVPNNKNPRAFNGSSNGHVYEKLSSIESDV

In the case of `O=C(Nc1ccc2[nH]c(=O)[nH]c2c1)C(=O)N1CCC(Oc2ccc(Cl)cc2)CC1`, the IC50 was determined as 8 nM in experiment [1] and 26 nM in experiment [3]. Moreover, the ED50 in the experiment on Mus musculus [2] was > 20 mg/kg.

On to `Cc1ccc(OC2CCN(C(=O)C(=O)Nc3ccc4nc(S)[nH]c4c3)CC2)cc1`, for which the results for the concentration for half-maximal inhibition (IC50) in experiment [1] and in experiment [3] were 10 nM and 131 nM, respectively. Besides, in the experiment with Mus musculus [2], the ED50 is > 20 mg/kg.

In the experiment with Mus musculus [2], `O=c1[nH]c2ccc([S+]([O-])CCN3CCC(Cc4ccc(F)cc4)CC3)cc2o1` (configuration not stated) [BESONPRODIL] yielded an ED50 of 2.4 mg/kg.

The compound `C[C@@H](CN1CCC(Cc2ccccc2)CC1)[C@@H](O)c1ccc(O)cc1` came in with an ED50 in the experiment with Mus musculus [4] of 5.1 mg/kg. Moreover, in the experiment on Mus musculus [5], the ED50 entry is “inactive”.

For `O=C1Nc2ccc(NC(=O)C(=O)N3CCC(Cc4ccccc4)CC3)cc2CO1`, the IC50 in experiment [1] was found to be 29 nM; in experiment [3], 139 nM. Besides, the median effective dose (ED50) in the experiment with Mus musculus [2] is < 0.1 mg/kg.

Regarding `O=C(Nc1ccc(O)cc1)C(=O)N1CCC(Cc2ccccc2)CC1`, the 50% inhibitory concentration (IC50) was determined as 31 nM in experiment [1] and 16 nM in experiment [3]. This compound also registered a 50% effective dose (ED50) in the experiment with Mus musculus [2] of 9.4 mg/kg.

Compound `Cc1ccc(CC2(O)CCN(CCOc3ccc(O)cc3)CC2)cc1` yielded an IC50 in experiment [1] of 5 nM. The ED50 in the experiment on Mus musculus [4] is 5.9 mg/kg. Besides, the ED50 entry in the experiment with Mus musculus [5] was “inactive”.

In the case of `Cc1ccc(CC2CCN(C(=O)C(=O)Nc3ccc4c(c3)OCC(=O)N4)CC2)cc1`, the IC50 in experiment [1] worked out at 18 nM; in experiment [3] it was 17 nM. Moreover, the 50% effect level in the experiment with Mus musculus [2] (ED50) was put at a dose of 10 mg/kg.

For the compound `C[C@@H]([C@@H](O)c1ccc(O)cc1)N1CCC(O)(c2ccccc2)CC1` [TRAXOPRODIL], the ED50 in the experiment with Mus musculus [6] and with Mus musculus [2] was > 20 mg/kg each time.

On to `O=C(Nc1ccc2[nH]c(=O)[nH]c2c1)C(=O)N1CCC(Cc2ccccc2)CC1`, for which the results for the IC50 in experiment [1] and in experiment [3] were 6 nM and 4 nM, respectively. Further, it took a dose of 14 mg/kg to reach the 50% effect level with Mus musculus [2] (ED50).

On to `O=C(Nc1ccc2[nH]c(=O)oc2c1)C(=O)N1CCC(Oc2ccc(Cl)cc2)CC1`, for which the figures for the IC50 in experiment [1] and in experiment [3] were 7 nM and 40 nM, respectively. Besides, the 50% effect level in the experiment with Mus musculus [2] (ED50) was put at a dose of 4.4 mg/kg.

With `Cc1ccc(OC2CCN(C(=O)C(=O)Nc3ccc4[nH]c(=O)sc4c3)CC2)cc1`, the half-inhibitory concentration (IC50) in experiment [1] came to 8 nM; in experiment [3] it was 17 nM. In the experiment on Mus musculus [2], this compound registered an ED50 of 0.2 mg/kg.

Turning to `Cc1ccc(CC2CCN(C(=O)C(=O)Nc3ccc4c(c3)CC(=O)N4)CC2)cc1`, the 50% inhibitory concentration (IC50) came out at 15 nM in experiment [1] and 54 nM in experiment [3]. Besides, in the experiment on Mus musculus [2], the ED50 was 0.5 mg/kg.

On to `O=C(CCN1CCC(Cc2ccc(F)cc2)CC1)c1ccc2nc(O)oc2c1`, for which the IC50 was 48 nM in experiment [1] and 8 nM in experiment [3]. This compound also had an ED50 with Mus musculus [2] of 3.7 mg/kg.

Consider `O=C(Nc1ccc2[nH]c(=O)oc2c1)C(=O)N1CCC(Cc2ccc(F)cc2)CC1` [RADIPRODIL], for which the results for the IC50 in experiment [1] and in experiment [3] were 4 nM and 6 nM, respectively. Moreover, the ED50 with Mus musculus [2] came to 7.7 mg/kg.

Consider `O=C(Nc1ccc2[nH]c(=O)[nH]c2c1)C(=O)N1CCC(Cc2ccc(F)cc2)CC1`, for which the results for the 50% inhibitory concentration (IC50) in experiment [1] and in experiment [3] were 2 nM and 5 nM, respectively. Besides, in the experiment on Mus musculus [2], the ED50 is > 20 mg/kg.

`O=C(c1cc2cc(O)ccc2[nH]1)N1CCC(Cc2ccccc2)CC1` had a 50% inhibitory concentration (IC50) in experiment [1] of 42 nM. It took a dose of 1.4 mg/kg to reach the 50% effect level in the experiment with Mus musculus [2] (ED50).

For the compound `O=C(Nc1ccc2[nH]c(=O)oc2c1)C(=O)N1CCC(Cc2ccccc2)CC1`, the IC50 was 3 nM in experiment [1] and 8 nM in experiment [3]. In the experiment with Mus musculus [2], this compound showed an ED50 of 0.9 mg/kg.

As for `O=C(Nc1ccc2[nH]c(=O)sc2c1)C(=O)N1CCC(Cc2ccccc2)CC1`, the IC50 in experiment [1] amounted to 9 nM; in experiment [3] it was 17 nM. The ED50 in the experiment with Mus musculus [2] amounted to 0.4 mg/kg.

Values taken from ChEMBL document CHEMBL1137121, “Oxamides as novel NR2B selective NMDA receptor antagonists” (Bioorg Med Chem Lett, 2004).
